Measured values of several laboratories.
Each line is one published result; the experiments were not run side by side.
PIK3CA I800L: Phosphatidylinositol 4,5-bisphosphate 3-kinase catalytic subunit alpha isoform (PIK3CA, Homo sapiens, UniProt P42336, I800L)
PIK3CA E545A: Phosphatidylinositol 4,5-bisphosphate 3-kinase catalytic subunit alpha isoform (PIK3CA, Homo sapiens, UniProt P42336, E545A)
PIK3CA: Phosphatidylinositol 4,5-bisphosphate 3-kinase catalytic subunit alpha isoform (PIK3CA, Homo sapiens, UniProt P42336)
PIK3CA M1043I: Phosphatidylinositol 4,5-bisphosphate 3-kinase catalytic subunit alpha isoform (PIK3CA, Homo sapiens, UniProt P42336, M1043I)
PIK3CA H1047Y: Phosphatidylinositol 4,5-bisphosphate 3-kinase catalytic subunit alpha isoform (PIK3CA, Homo sapiens, UniProt P42336, H1047Y)
PIK3CA E542K: Phosphatidylinositol 4,5-bisphosphate 3-kinase catalytic subunit alpha isoform (PIK3CA, Homo sapiens, UniProt P42336, E542K)

| SMILES | target | test | setting | measurement | result |
| --- | --- | --- | --- | --- | --- |
| CN(C)c1nccc(-c2cnn3ncccc23)n1 | PIK3CA I800L | binding | 1 µM | remaining binding | 96% |
| NS(=O)(=O)c1cc(NC(=O)Cc2ccccc2)ccc1Oc1cccc(Cl)c1 | PIK3CA E545A | cell-free assay, competition with immobilised ligand | 1 µM | remaining binding | 69% |
| c1ccc(CNc2nc(N3CCOc4ccccc43)nc3c2CCCC3)cc1 | PIK3CA | target engagement in cells, inhibitor, chemoproteomics | 20 mM | inhibition | 28.5% |
| CC(C)(O)c1cncc(-c2nc3ccc(F)cc3n2C2CC2)c1 | PIK3CA M1043I | cell-free assay, competition with immobilised ligand | 1 µM | remaining binding | 100% |
| C[C@@H]1CCN(c2nccc(-c3cnn4ncccc34)n2)C1 | PIK3CA E545A | binding | 1 µM | remaining binding | 88% |
| Cc1c[nH]c2nccc(Oc3c(F)cc(Nc4cc(Cl)nc(N)n4)cc3F)c12 | PIK3CA H1047Y | cell-free assay, competition with immobilised ligand | 0.1 µM | remaining binding | 83% |
| C=CC(=O)N1CCC(C(=O)N(C)CCCC(=O)N2CCN(c3nc(-c4cnc(N)nc4C(F)F)nc(N4CCOCC4)n3)CC2)CC1 | PIK3CA | cell-free assay, TR-FRET |  | kinact/KI | 33600 M⁻¹ s⁻¹ |
| O=C(Nc1cccnn1)N1CC(C/C=C/c2cncc(Oc3ccc(C(F)(F)F)cn3)n2)C1 | PIK3CA I800L | cell-free assay, competition with immobilised ligand | 1 µM | remaining binding | 91% |
| N[C@@H]1CCN(c2nccc(-c3cnn4ncccc34)n2)C1 | PIK3CA E542K | binding | 1 µM | remaining binding | 80% |
| Cc1ccc(C(=O)Nc2ccc(CN3CCN(C)CC3)c(C(F)(F)F)c2)cc1C#Cc1cnc2cccnn12 | PIK3CA E542K | enzyme activity, inhibitor | 23.5 nM | remaining activity | 96% |
| C=CC(=O)NCCCCC(=O)N1CCN(c2nc(-c3cnc(N)nc3C(F)F)nc(N3CCOCC3)n2)CC1 | PIK3CA | ligand displacement, TR-FRET |  | kinact | 9.6e-05 s⁻¹ |
| c1cnn2ncc(-c3ccnc(N4CCC45COC5)n3)c2c1 | PIK3CA I800L | binding | 1 µM | remaining binding | 68% |
| C=CC(=O)N(C)CCCCC(=O)N1CCN(c2nc(-c3cnc(N)nc3C(F)F)nc(N3CCOCC3)n2)CC1 | PIK3CA | cell-free assay, TR-FRET |  | kinact/KI | 20300 M⁻¹ s⁻¹ |
| CN(C)c1ncc(F)c(-c2cnn3ncccc23)n1 | Phosphatidylinositol 4,5-bisphosphate 3-kinase catalytic subunit alpha isoform (PIK3CA, Homo sapiens, UniProt P42336, H1047L) | binding | 1 µM | remaining binding | 100% |
| CS(=O)(=O)Nc1cc(-c2ccc3ncnc(Nc4ccc(F)c(Cl)c4)c3c2)cnc1Cl | PIK3CA | enzyme activity, inhibitor, FRET | 10 µM | inhibition | 90 to 100% |
| Cc1cnn2ncc(-c3ccnc(N(C)C)n3)c2c1 | PIK3CA I800L | binding | 1 µM | remaining binding | 100% |
| NS(=O)(=O)c1cc(NC(=O)C2(c3ccccc3Cl)CC2)ccc1Oc1cccc(Cl)c1 | PIK3CA I800L | cell-free assay, competition with immobilised ligand | 1 µM | remaining binding | 100% |
| Cc1ccc(C(=O)NCc2ccsc2)cc1C#Cc1cn(C(C)C)c2ncnc(N)c12 | Phosphatidylinositol 4,5-bisphosphate 3-kinase catalytic subunit alpha isoform, with p85 (PIK3CA, Homo sapiens, UniProt P42336) | enzyme activity, inhibitor | 1 µM | activity vs control | 97% |
| O=S(=O)(Nc1cc(Sc2ncn[nH]2)c(O)c2ccccc12)c1ccc(-c2ccccc2)cc1 | PIK3CA | enzyme activity, inhibitor | 1 µM | remaining activity | ≥ 75% |
| O=c1nc(-c2ccccn2)sc2ccccc12 | PIK3CA M1043I | cell-free assay, competition with immobilised ligand | 1 µM | remaining binding | 100% |
| Nc1ncnc2occ(-c3ccc(NC(=O)Nc4cc(C(F)(F)F)ccc4F)cc3)c12 | Phosphatidylinositol 4,5-bisphosphate 3-kinase catalytic subunit alpha isoform (PIK3CA, Homo sapiens, UniProt P42336, Q546K) | cell-free assay, inhibitor | 20 µM | remaining signal | 72% |
| F[C@@H]1CCN(c2nccc(-c3cnn4ncccc34)n2)C1 | PIK3CA H1047Y | binding | 1 µM | remaining binding | 81% |
| Nc1cnc(N2CCc3cc(S(=O)(=O)Nc4c(F)cc(Cl)cc4F)cc(N4CCCC4=O)c32)nc1 | PIK3CA H1047Y | cell-free assay, competition with immobilised ligand | 1 µM | remaining binding | 100% |
| CC(C)CCn1c(SCC(=O)Nc2ccccc2C(F)(F)F)nc2nccnc2c1=O | PIK3CA | enzyme activity, inhibitor | 10 µM | inhibition | < 20% |
| CC(C)=CC(=O)CCCC(=O)N1CCN(c2nc(-c3cnc(N)nc3C(F)F)nc(N3CCOCC3)n2)CC1 | PIK3CA | cell-free assay, TR-FRET |  | kinact | 2.6e-05 s⁻¹ |
| CC(=O)Oc1ccc(-c2coc3c4c(c(CC=C(C)C)c(OC(C)=O)c3c2=O)OC(C)(C)C=C4)cc1OC(C)=O | PIK3CA E542K | enzyme activity, inhibitor, ADP detection | 10 µM | remaining activity | 46.1% |
